Screening data: PubChem, The Scripps Research Institute Molecular Screening Center
An excerpt weighted towards active compounds, which were near 4.2% of everything screened.
OX1R antag-1: human HCRTR1 antagonism; O43613; CHO/OX1R cells, Fluo-8 calcium fluorescence, orexin A; inhibition, % at 5 µM; 330,000 compounds, 0.43% hits; AID 434989;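 active = inhibition above its plate's threshold, mean inhibition of all tested compounds on the plate plus 3 SD, cut at about 37% in these data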;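 note: 0% = orexin A challenge wells and 100% = SB-334867-A antagonist wells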
Target sequence (O43613 whole entry, looked up): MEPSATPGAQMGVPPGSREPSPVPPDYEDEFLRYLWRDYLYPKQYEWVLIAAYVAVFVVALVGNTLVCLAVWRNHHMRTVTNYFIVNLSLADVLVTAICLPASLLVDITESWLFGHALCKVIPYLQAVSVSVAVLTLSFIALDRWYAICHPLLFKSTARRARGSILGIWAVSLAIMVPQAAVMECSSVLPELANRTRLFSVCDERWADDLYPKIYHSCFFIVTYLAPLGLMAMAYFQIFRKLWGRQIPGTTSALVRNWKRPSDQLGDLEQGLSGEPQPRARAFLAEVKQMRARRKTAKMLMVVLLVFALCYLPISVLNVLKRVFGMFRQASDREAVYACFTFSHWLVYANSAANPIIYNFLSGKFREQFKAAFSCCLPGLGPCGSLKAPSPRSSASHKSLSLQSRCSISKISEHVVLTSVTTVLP
CHO parental Ca: counter-screen: ATP calcium response change in parental CHO cells | 330,000 compounds, 0.63% hits | inhibition, % at 5.6 µM | parental CHO-K1, ATP-induced calcium, Fluo-8 fluorescence;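 active = inhibition above that plate's mean sample inhibition plus 3 SD, cut at about 26% in these data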;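 note: 0% = ATP-challenged DMSO wells and 100% = DMSO wells without ATP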
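Material: parental CHO cells / Compound: single nominal dose of 5.6 µM per compound / Signal: Fluo-8 fluorescence / Replicates: singlicate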
GalR3 antagonist: antagonists of human GalR3. O60755. HEK293 GalR3-CNG cAMP membrane potential fluorescence; galR3 body fused to GalR1 C-terminus. inhibition, % at 3 µM. 360,000 compounds, 0.44% hits. AID 651719;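 active = inhibition above the screen-wide average plus 3 SD, cut at about 13% in these data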;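 note: forskolin and galanin both at EC90 stimulate the cells; cAMP rise reported by CNG channel membrane potential dye signal; 0% = forskolin plus galanin with DMSO and 100% = forskolin alone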
Target sequence (O60755 1-299 limits assumed): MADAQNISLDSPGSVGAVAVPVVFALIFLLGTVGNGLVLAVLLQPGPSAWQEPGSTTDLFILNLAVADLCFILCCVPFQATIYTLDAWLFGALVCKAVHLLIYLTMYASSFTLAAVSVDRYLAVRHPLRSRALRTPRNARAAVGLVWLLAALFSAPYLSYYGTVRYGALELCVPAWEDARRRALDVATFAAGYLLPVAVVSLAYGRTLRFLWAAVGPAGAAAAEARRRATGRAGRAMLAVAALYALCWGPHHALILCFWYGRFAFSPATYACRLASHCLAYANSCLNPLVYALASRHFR
TAAR1 agonist: human TAAR1 agonism | activation, % at 3 µM | 360,000 compounds, 0.99% hits | CHO RD-HGA16 TAAR1, Fluo-8 calcium fluorescence; vehicle wells 0%, saturating PEA agonist 100% | Q96RJ0;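 active = activation above the mean activation of all test compounds in the run plus 3 SD, cut at about 38% in these data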
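System: CHO-derived RD-HGA16 cells with stable Gα16 and human TAAR1. Times: 17-24 h plating, Fluo-8 75 min 37 °C, 30 min RT. Measured by: calcium-sensitive Fluo-8 signal, excitation 470-495, emission 515-575 nm. Read-out basis: % activation relative to PEA EC100 response. Control set: DMSO and PEA EC100. Repeats: no replicates (n 1).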
TAAR1 antagonist: antagonists of human TAAR1. inhibition, % at 3 µM. CHO RD-HGA16 TAAR1, Fluo-8 calcium fluorescence, antagonist. 360,000 compounds, 1.5% hits. AID 624466;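 active = inhibition above a per-plate cutoff, the mean inhibition of test compounds on that plate plus 3 SD, cut at about 49% in these data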;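 note: 0% = DMSO plus EC80 beta-PEA response and 100% = DMSO alone without agonist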
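Material: CHO RD-HGA16 cells bearing hTAAR1; compound dosing: one-point dosing, 3 µM nominal final; schedule: dye loading 75 min at 37 °C, then 30 min room temperature; measured by: calcium fluorescence with Fluo-8; control set: vehicle and agonist controls; replication: n of 1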
OX1R antag-2: blocks the human orexin 1 receptor. OX1R-expressing cells, FRET antagonist read-out. inhibition, % at 6.6 µM. 330,000 compounds, 1.8% hits. O43613; in the data active = inhibition mostly above about 38%, no sharp cut-off; inactive = mostly below about 40%;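 note: 0% = agonist challenge alone and 100% = reference antagonist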
TAAR1 ag conf: human TAAR1 agonism, confirmed | shares compounds with TAAR1 agonist | CHO RD-HGA16 TAAR1, Fluo-8 calcium fluorescence; scaled: DMSO 0%, maximal phenethylamine 100% | activation, % at 3 µM | 2,400 compounds, 82% hits;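 active = activation above a cutoff set at the run's mean compound activation plus 3 SD, cut at about 39% in these data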
Ga16 nonsel ag: nonselective agonism, TAAR1 counter-screen; 2,400 compounds, 50% hits; activation, % at 3 µM; AID 651787; shares compounds with TAAR1 agonist; CHO-Ga16 parental, Fluo-8 calcium fluorescence; normalized to maximal ATP response, DMSO zero;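 active = activation above the run cutoff, the mean activation over all tested wells plus 3 SD, cut at about 12% in these data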;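 note: 0% = DMSO wells and 100% = maximal ATP response on the peak over basal ratio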
TAAR1 desens: counter-screen for human TAAR1 agonists: agonists that desensitize TAAR1; inhibition, % at 3 µM; CHO RD-HGA16 hTAAR1, Fluo-8 calcium, beta-PEA response inhibition; AID 651951; shares compounds with TAAR1 agonist; 2,400 compounds, 46% hits;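 active = inhibition above the run cutoff, the mean inhibition of all test compounds plus 3 SD, cut at about 49% in these data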;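 note: beta-PEA stimulus applied at its EC80; loss of beta-PEA calcium signal after compound pretreatment read as receptor desensitization; 0% = DMSO with beta-PEA at EC80 and 100% = DMSO alone without agonist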
Ga16 nonsel ant: nonselective Ga16 antagonism, counter-screen. shares compounds with TAAR1 agonist. CHO-Ga16 ATP-induced calcium, Fluo-8 fluorescence. inhibition, % at 3 µM. 2,400 compounds, 39% hits. AID 651952;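 active = inhibition above the plate's mean compound inhibition plus 3 SD, computed per plate, cut at about 22% in these data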;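 note: 0% = EC80 ATP with DMSO and 100% = DMSO wells without ATP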
Active calls of the source: *; x = no result shown; + = active, no number.

SMILES | OX1R antag-1 | CHO parental Ca | GalR3 antagonist | TAAR1 agonist | TAAR1 antagonist | OX1R antag-2 | TAAR1 ag conf | Ga16 nonsel ag | TAAR1 desens | Ga16 nonsel ant
Cn1cc(CN2CCc3ccccc3C2)c2ccccc21 | -28 | -10 | -5 | 67* | 21 | 13 | 85* | 1 | 41 | 4
O=C1NCCN1CCNc1nc(NCc2ccccc2)nc2ccsc12 | x | x | -4 | 89* | 100* | x | 95* | 66* | 106* | 93*
CCOc1ccc(-c2nnc(SCC(=O)Nc3ccc4c(c3)c3ccccc3n4CC)n2N)cc1 | -17 | -19 | -5 | 3 | 6 | 13 | x | x | x | x
O=C(NCCc1ccccc1Cl)[C@@H]1CCCN1C(=O)[C@H](Cc1cccnc1)NC(=O)N1CCOCC1 | x | x | -2 | 49* | 11 | x | 77* | 0 | 46 | 5
Cc1nc(SCC(=O)c2ccc(Cl)s2)c2oc3ccccc3c2n1 | -11 | -16 | -6 | 9 | -2 | 16 | x | x | x | x
c1cc(-c2nnc3n2CCCCC3)ccn1 | 4 | -7 | -7 | 2 | 18 | 6 | x | x | x | x
COc1cc(S(=O)(=O)Nc2ccccc2C)ccc1NC(=O)c1ccncc1 | -21 | -14 | -7 | 0 | 1 | 11 | x | x | x | x
O=C(c1ccc(COc2c(F)c(F)c(F)c(F)c2F)o1)N1CCOCC1 | -16 | 2 | -2 | -1 | 2 | 23 | x | x | x | x
CCCCc1c(-c2ccc(OC)c(OC)c2)ncn1CCc1ccccc1OC | x | x | -6 | 59* | 58* | x | 64* | 7 | 68* | 42*
O=C(NCc1ccco1)C1Cc2cc(Cl)ccc2O1 (stereo not drawn) | 0 | 1 | -7 | -3 | -3 | 21 | x | x | x | x
CCn1c(CNC(=O)c2ccco2)nnc1SCC(=O)c1ccccc1 | -13 | -10 | -1 | 3 | 7 | 9 | x | x | x | x
C=CCn1c(SCC(N)=O)nnc1-c1cccc(Br)c1 | -5 | -15 | -1 | 0 | -3 | 10 | x | x | x | x
C=CCN(CC=C)S(=O)(=O)c1ccc2nc(NC(=O)C(C)C)sc2c1 | -2 | -20 | -3 | 40* | 8 | 31 | 69* | 31* | 28 | 11
O=C1c2cccc3c(N4CCCCC4)ccc(c23)C(=O)N1c1cccc(O)c1 | 56* | 56* | -7 | 121* | 79* | 7 | 27 | 32* | 38 | 48*
O=C(COC(=O)c1cc2ccccc2cc1O)Nc1cccnc1Cl | -20 | -9 | -5 | 48* | 31 | 12 | 21 | 11 | 28 | 18
O=C(Cc1ccc(Br)cc1)N1CCc2ccccc2C1 | -22 | 5 | -7 | -1 | -2 | 19 | x | x | x | x
COc1ccc(CNC(=O)CCNS(=O)(=O)c2cccc3nsnc23)cc1 | -15 | -6 | -1 | 1 | 9 | 46 | x | x | x | x
COc1ccccc1NC(=O)C1=C(C)Nc2nnnn2C1c1cccc(C)c1 (stereo not drawn) | -2 | -8 | x | 9 | -5 | -3 | x | x | x | x
BrC(=C\c1ccccc1)/C=N/n1cnnc1 | x | x | 1 | 98* | 18 | x | 38* | 37* | 18 | 19
O=C(CC(NCCc1ccccc1)C(=O)O)Nc1ccc(O)cc1 (stereo not drawn) | -6 | -1 | -3 | 50* | 6 | 5 | 91* | 1 | 74* | 6
CCN(CC)c1ccc(/C=N/NC(=O)Cc2nnc(NC(=O)Nc3ccccc3)s2)cc1 | -10 | -12 | -4 | 57* | 21 | 6 | 50* | 0 | 36 | 11
COC(=O)CCCCCCCCC(=O)Nc1nc2ccccc2s1 | -36 | -17 | -3 | 50* | 2 | 51 | 76* | 37* | 18 | 5
O=C(CSc1ncnc2scc(-c3ccc(F)cc3)c12)c1ccc2c(c1)OCCO2 | -17 | -12 | -3 | 1 | -12 | 24 | x | x | x | x
O=C(NCC(c1ccco1)N1CCc2ccccc2C1)c1ccc(Cl)cc1 (stereo not drawn) | -28 | -18 | -6 | 74* | 34 | 32 | 38* | 1 | 4 | 8
COc1ccc(NC(=S)NNC(=O)CCn2cc([N+](=O)[O-])cn2)cc1 | -5 | -5 | -3 | 0 | 10 | 6 | x | x | x | x
SMILES | OX1R antag-1 | CHO parental Ca | GalR3 antagonist | TAAR1 agonist | TAAR1 antagonist | OX1R antag-2 | TAAR1 ag conf | Ga16 nonsel ag | TAAR1 desens | Ga16 nonsel ant
Cc1cccc(OCC(=O)NNC(=O)c2cc3ccccc3oc2=O)c1 | -26 | -19 | 1 | 64* | 10 | 73* | 84* | 18* | 36 | 2
CCN(CC)c1ccc(C(=O)O)cc1 | -7 | -1 | -5 | 4 | 9 | 10 | x | x | x | x
O=C(NN1C(=O)C2C(c3ccccc3)C=CC(c3ccccc3)C2C1=O)c1ccccc1 (stereo not drawn) | 1 | -1 | -3 | 70* | 68* | 22 | 13 | 13* | 37 | 29*
Cc1ccc(C)c(NC(=O)N2CCc3ccccc3C2)c1 | -14 | -7 | -4 | 86* | -5 | 13 | 73* | 5 | 33 | 7
Cc1ccc(CNC(=O)c2oc3ccc(S(=O)(=O)N4CCOCC4)cc3c2C)cc1 | -2 | -7 | -8 | 26 | 47 | -4 | x | x | x | x
N#Cc1c(N)sc2c1CCN(CCc1ccccc1)C2 | -8 | 10 | -4 | 79* | 44 | 23 | 84* | 2 | 64* | 1
Cc1ccc(C(=O)OCC(=O)NCC(F)(F)F)cc1C | -9 | -3 | -4 | 6 | 12 | 16 | x | x | x | x
C=CCn1c(COc2cc(C)ccc2C(C)C)nnc1SCC(=O)c1c(N)n(C)c(=O)n(C)c1=O | -31 | -7 | -3 | 8 | 1 | 16 | x | x | x | x
O=C(COc1ccc(Br)cc1CNCCc1ccccc1)NCc1ccccc1 | -27 | -1 | -6 | 94* | 69* | -2 | 89* | 25* | 80* | 43*
CCCNC(=O)c1csc2c1CCCCC2 | -14 | -14 | 3 | -1 | -11 | 18 | x | x | x | x
